Assay results published in paper PMC3253265 (Immunity, 2011).

Legend:
42F3 TCR [1] = test: SPR; type: binding, mouse; conditions: sc H2-L^d constructs
42F3 T cells [2] = type: cell-based; conditions: CD8+ and CD8− 42F3 T cell lines, peptide-loaded APCs, up to 100μM peptide
42F3 T cells [3] = type: cell-based; conditions: recombinant H2-L^d-Ig dimers, CD8+ 42F3 T cells, IL-2 release
Outline: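 CD8+ 42F3 hybridoma transfectants were stimulated with recombinant H2-Ld-Ig dimers loaded with peptide instead of APC-presented peptide. IL-2 release was read by ELISA. Anti-CD3 (2C11) and/or native peptide controlled IL-2 sensitivity. No-peptide and irrelevant H2-Ld MCMV epitope controls covered peptide-independent IL-2.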

42F3 T cells [4] = test: p3A1 antagonist assay; type: cell-based; conditions: 42F3 T cells stimulated with 100nM p4B3, range of p3A1 concentrations, same APC
Outline: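 Antagonism assay: 42F3 hybridoma cells were stimulated with an agonist peptide at 100nM. The test peptide was added over a range of concentrations, and IL-2 production was read by ELISA. Anti-CD3 (2C11) and/or native peptide served as IL-2 sensitivity controls. No peptide and an irrelevant H2-Ld MCMV epitope controlled for peptide-independent IL-2.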

[5] = system: 42F3 TCR on CD8αβ− 42F3 T cells; type: binding
Outline: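 42F3 hybridoma transfectants supplied the TCR. RBCs were biotinylated with biotin-X-NHS and then bound to streptavidin. Borosilicate beads were cleaned, silanized and reacted with streptavidin-maleimide. Both carried […] biotin-tagged single-chain H2-Ld-peptide complexes, the same ones used for SPR. Flow cytometry measured site densities of TCR on cells and pMHC on RBC or beads. Micropipette adhesion frequency and thermal fluctuation assays were run.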

42F3 TCR [6] = test: Fluorescent 42F3-tetramer staining of peptide-loaded APCs; type: cell-based
Outline: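 Tetramers were made by complexing C-terminally biotinylated recombinant 42F3 TCR with PE-labelled streptavidin. They were used to stain peptide-loaded APCs, with fluorescence read by flow cytometry. Staining was compared against SPR-derived 3D affinities of the pMHC ligands.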

42F3 T cells [7] = test: Fluorescent sc H2-L^d-tetramer staining of 42F3 T cells; type: cell-based

SPLDSLWWI [p3A1]
SPR derived 3D affinity (KA), rank among the peptides (42F3 TCR [1]): highest affinity
IL-2 response (42F3 T cells [2]): failed to induce a strong IL-2 response
stimulation of 42F3 T cells by peptide-loaded H2-L^d-Ig dimers (42F3 T cells [3]): failed to stimulate
effect on agonist (p4B3) induced activation (42F3 T cells [4]): not influenced
2D-Ackon [5]: weak
2D-koff, rank among the peptides ([5]; H2-L^d-peptide): slowest 2D-koff
42F3-tetramer staining of peptide-loaded APCs (42F3 TCR [6]): stain
H2-L^d-peptide-tetramer staining of 42F3 T cells (42F3 T cells [7]): did not stain
